Experimental data from ChEMBL document CHEMBL3120073, “Simplified pretubulysin derivatives and their biological effects on cancer cells” (J Nat Prod, 2014).
The source made the active and inactive calls. The rule behind the calls is not given here.

How the values were obtained:
CCRF-CEM VCR/R [1] = assay: (§1) Induction of apoptosis in human CCRF-CEM VCR/R cells at 2.5 uM after 72 hrs by CellTitre-Blue assay relative to control; type: functional
In short: (§2)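 CCRF-CEM-VCR-R cells treated 72 h at 2.5, 1, 0.1 or 0.01 μM; vincristine reference at 2.5 μM. Viability read by CellTiterBlue, reagent added for 2 h at 37 °C, fluorescence measured. Results given as percent of mock-treated control. Three independent experiments in quadruplicate, means ± SEM, t test.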

CCRF-CEM VCR/R [2] = assay: (§3) Induction of apoptosis in human CCRF-CEM VCR/R cells at 1 uM after 72 hrs by CellTitre-Blue assay relative to control; type: functional; in short: as §2
MDA-MB-231 [3] = assay: Cytotoxicity against human MDA-MB-231 cells at 1 to 1000 nM after 72 hrs by CellTitre-Blue assay; type: functional, cell-based
In short: (§4)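 MDA-MB-231 cells in 96-well plates were exposed to serial dilutions (0.1–1000 nM) for 72 h. CellTiterBlue reagent was added for 2 h at 37 °C and fluorescence was read. Viability is expressed as % of mock-treated control, from which IC50 was taken. Three independent experiments, quadruplicate.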

MDA-MB-231 [4] = assay: Antimigratory activity against human MDA-MB-231 cells at 1 uM after 18 hrs by wound healing assay; type: functional, cell-based
In short: (§5)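 MDA-MB-231 grown to 100% confluence in 96-well plates (2 × 10^5 per well). A ~1 mm scratch was made, detached cells were washed off and compound or DMSO was added for 16–18 h. Cells were fixed in 4% formaldehyde, stained with crystal violet and imaged. Covered area was corrected by an unscratched-and-fixed 0% control and expressed relative to DMSO (100%). Three independent experiments, quintuplicate.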

MDA-MB-231 [5] = assay: Antimigratory activity against human MDA-MB-231 cells assessed as reduction in wound closure at 100 nM after 18 hrs by wound healing assay; type: functional; set-up: scale not given: the % may be the effect or the level left; in short: as §5
MDA-MB-231 [6] = assay: Cell cycle arrest in human MDA-MB-231 cells assessed as accumulation at G2/M phase at 10 nM after 48 hrs by propidium iodide staining-based flow cytometry; type: functional
MDA-MB-231 [7] = assay: Cell cycle arrest in human MDA-MB-231 cells assessed as reduction in G1 phase at 100 nM after 48 hrs by propidium iodide staining-based flow cytometry; type: functional
MDA-MB-231 [8] = assay: Cell cycle arrest in human MDA-MB-231 cells assessed as accumulation at G2/M phase at 100 nM after 48 hrs by propidium iodide staining-based flow cytometry (reference value: 22%); type: functional
MDA-MB-231 [9] = assay: Cytotoxicity against human MDA-MB-231 cells after 72 hrs by CellTitre-Blue assay; type: functional, cell-based; conditions: MDA-MB-231, 72 h; in short: as §4
Tubulin (Homo sapiens) [10] = biological target: T1, Tubulin (Homo sapiens) (UniProt P68371+Q9H4B7+P0DPH7+P68366+Q13509+Q71U36+P04350+Q3ZCM7+P07437+P68363+Q9BQE3+Q6PEY2+Q13885+Q9BVA1+Q9BUF5); assay: Inhibition of tubulin polymerization in human T24 cells at 10 nM after 24 hrs by Hoechst 33342 staining-based immunohistochemistry; type: cell-based; conditions: T-24
Tubulin (Homo sapiens) [11] = biological target: T1, Tubulin (Homo sapiens); assay: Inhibition of tubulin polymerization in human MDA-MB-231 cells assessed as disruption of tubulin cytoskeleton at 10 nM after 24 hrs by Hoechst 33342 staining-based immunohistochemistry; type: cell-based
In short: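 MDA-MB-231 cells treated 24 h at 1, 10, 100 or 1000 nM, or DMSO 0.1%. Extracted 2 min in PIPES pH 6.8/MgCl2/EGTA/0.5% Triton buffer, fixed with 0.5% glutaraldehyde, reduced with NaBH4, blocked with 0.2% BSA. Anti-α-tubulin 1 h, then AlexaFluor 488 secondary plus Hoechst 33342 for 45 min. Imaged by laser scanning microscopy.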

[12] = Cytotoxicity against human HMEC1 cells after 72 hrs by crystal violet staining assay; type: functional, cell-based; conditions: HMEC-1, 72 h
[13] = Induction of apoptosis in human CCRF-CEM VCR/R cells assessed as cell viability at 2.5 uM after 72 hrs by CellTitre-Blue assay relative to control; type: functional; conditions: read-out: Activity
In short: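 Vincristine-resistant CCRF-CEM-VCR-R cells in 96-well plates were treated for 72 h at 0.01, 0.1, 1 or 2.5 μM. Viability was read by CellTiterBlue as % of mock-treated control. Three independent experiments, quadruplicate; t test.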

[14] = Induction of apoptosis in human CCRF-CEM VCR/R cells at 1 uM after 48 hrs by propidium iodide staining-based flow cytometry; type: functional
In short: (§6)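 CCRF-CEM or CCRF-CEM-VCR-R cells were treated for 48 h. Cells were permeabilized in hypotonic propidium iodide solution and analysed by flow cytometry in logarithmic mode. Apoptosis was scored as the sub-G1 (DNA fragmentation) percentage.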

CCRF-CEM = assay: Induction of apoptosis in human CCRF-CEM cells at 1 to 100 nM after 48 hrs by propidium iodide staining-based flow cytometry; type: functional, cell-based; in short: as §6
Tubulin (Homo sapiens) [15] = biological target: T1, Tubulin (Homo sapiens); assay: Inhibition of tubulin polymerization in human T24 cells at 100 nM after 24 hrs by Hoechst 33342 staining-based immunohistochemistry; type: cell-based; conditions: T-24
In short: (§7)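 Cells (MDA-MB-231, or T-24 bladder carcinoma) were treated for 24 h at 1–1000 nM, or with DMSO (0.1%). Monomers were extracted for 2 min (80 mM PIPES pH 6.8, 1 mM MgCl2, 5 mM EGTA, 0.5% Triton X-100), then fixed with 0.5% glutaraldehyde and reduced with NaBH4. Staining used BSA blocking, anti-α-tubulin, an AlexaFluor 488 secondary and Hoechst 33342, with confocal imaging.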

Tubulin (Homo sapiens) [16] = biological target: T1, Tubulin (Homo sapiens); assay: Inhibition of tubulin polymerization in human MDA-MB-231 cells assessed as disruption of tubulin cytoskeleton at 100 nM after 24 hrs by Hoechst 33342 staining-based immunohistochemistry; type: cell-based; in short: as §7
[17] = as §1; type: functional; in short: as §2
[18] = as §3; type: functional; in short: as §2
MDA-MB-231 [19] = assay: Cell cycle arrest in human MDA-MB-231 cells assessed as accumulation at G2/M phase at 10 nM after 48 hrs by propidium iodide staining-based flow cytometry (reference value: 22%); type: functional
PBMC = assay: Cytotoxicity against human PBMC at 1 uM after 24 to 72 hrs by MTT assay; type: cell-based

Compound	Activity (CCRF-CEM VCR/R [1])	Activity (MDA-MB-231 [3])	Activity (MDA-MB-231 [4])	Activity (MDA-MB-231 [5])	Activity (MDA-MB-231 [6])	Activity (MDA-MB-231 [7])	Activity (MDA-MB-231 [8]) [%]	IC50 (MDA-MB-231 [9]) [nM]	inhibition (Tubulin (Homo sapiens) [10])	inhibition (Tubulin (Homo sapiens) [11])	EC50 [12] [nM]	further results
CC[C@H](C)[C@H](NC(=O)[C@H]1CCCCN1C)C(=O)N(C)[C@H](CCc1nc(C(=O)N[C@H](CCC(=O)O)Cc2ccccc2)cs1)C(C)C	Active	Active	Active	35%	inactive	Active	60	10.1	Active	Active	4.4	Activity (CCRF-CEM VCR/R [2]): Active
CC[C@]1(O)C[C@H]2CN(CCc3c([nH]c4ccccc34)[C@@](C(=O)OC)(c3cc4c(cc3OC)N(C=O)[C@H]3[C@@](O)(C(=O)OC)[C@H](OC(C)=O)[C@]5(CC)C=CCN6CC[C@]43[C@@H]65)C2)C1 [VINCRISTINE]								1.6				viability at 2.5 µM [13]: 80%; Activity [14]: 20%; Activity (CCRF-CEM): Active
CC[C@H](C)[C@H](NC(=O)[C@H]1CCCCN1C)C(=O)N(C)[C@H](CCc1cccc(C(=O)N[C@@H](Cc2ccccc2)C[C@H](C)C(=O)O)c1)C(C)C	Active	Active	Active	inactive	inactive	Active	33	100			13.2	inhibition (Tubulin (Homo sapiens) [15]): Active; inhibition (Tubulin (Homo sapiens) [16]): Active
CC[C@H](C)[C@H](NC(=O)[C@H]1CCCCN1C)C(=O)N(C)[C@H](CCc1nc(C(=O)N[C@@H](Cc2ccccc2)C[C@H](C)C(=O)O)cs1)C(C)C		Active	Active					0.6	Active	Active		Activity [17]: 30%; Activity [18]: 70%; Activity (MDA-MB-231 [19]): >30%; Activity (PBMC): Toxic
